Assay results from ChEMBL document CHEMBL2440016, “Targeting the human parasite Leishmania donovani: discovery of a new promising anti-infectious pharmacophore in 3-nitroimidazo[1,2-a]pyridine series” (Bioorg Med Chem, 2013).

Columns and labels:
[1] = Cytotoxicity against mouse J774.1 cells after 72 hrs by MTT assay; format: cell-based; conditions: J774.1 cells
Summary of the method: (§1)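 Cells plated in RPMI with 10% FCS, L-glutamine and penicillin/streptomycin, 24 h at 37 °C, 6% CO2. Compound dilutions then added for 72 h. MTT 0.5 mg/mL in PBS for 2 h, formazan dissolved in DMSO, A570 with 630 nm reference. Viability taken as % of untreated control. Doxorubicin served as positive control. CC50 from the dose-response curve.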

[2] = Selectivity index, ratio of CC50 for mouse J774.1 cells to IC50 for Leishmania donovani MHOM/IN/00/DEVI; format: functional
Leishmania donovani [3] = assay: Antimicrobial activity against Leishmania donovani MHOM/IN/00/DEVI promastigotes after 72 hrs by MTT assay; format: functional, organism-based; conditions: Leishmania donovani, MHOM/IN/00/DEVI, 72 h; read-out: IC50
Summary of the method: (§2)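 Log-phase promastigotes in Schneider's medium with 20% FCS, 2 mM L-glutamine and penicillin/streptomycin, at 10⁶ parasites/mL. Compound dilutions run in duplicate, final DMSO <0.5%, 72 h at 27 °C. MTT 0.5 mg/mL for 6 h at 27 °C, formazan dissolved in DMSO, A570.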

[4] = Cytotoxicity against human HepG2 cells after 72 hrs by MTT assay; format: cell-based; conditions: HepG2 cells; summary of the method: as §1
[5] = Selectivity index, ratio of CC50 for human HepG2 cells to IC50 for Leishmania donovani MHOM/IN/00/DEVI; format: functional
Summary of the method: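 SI = HepG2 CC50 / L. donovani IC50.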

Leishmania infantum = assay: Antimicrobial activity against Leishmania infantum MCAN/ES/98/LLM-877 promastigotes after 72 hrs by MTT assay; format: functional, organism-based; conditions: MCAN/ES/98/LLM-877, 72 h; summary of the method: as §2
Plasmodium falciparum = assay: Antiplasmodial activity against Plasmodium falciparum K1 infected in human erythrocytes after 72 hrs by SYBR Green I fluorescence assay; format: functional, organism-based; conditions: K1, 72 h
Summary of the method: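 K1 strain, resistant to chloroquine, pyrimethamine and proguanil, grown in A+ human erythrocytes with RPMI 1640, HEPES, NaHCO3 and 10% A+ serum. Rings synchronized with 5% sorbitol. Compounds tested at 2% hematocrit and 1% parasitaemia, 72 h at 37 °C in 5% O2, 5% CO2, in triplicate. DNA read by SYBR Green I lysis, 15 min, ex 497/em 520 nm. IC50 from three independent experiments.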

Leishmania donovani [6] = assay: Antimicrobial activity against Leishmania donovani MHOM/IN/00/DEVI amastigotes infected in mouse J774.1 cells after 120 hrs by microscopic analysis; format: functional, organism-based; conditions: J774.1, 120 h
Summary of the method: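 J774A.1 macrophages seeded at 5x10⁴ cells/mL, 24 h at 37 °C, 6% CO2. L. donovani promastigotes acidified 24 h at 27 °C in Schneider 20% FCS pH 5.4, then used to infect at 10:1 for 24 h. Compounds added in duplicate, final DMSO <0.5%, 120 h at 37 °C. Cells methanol-fixed and Giemsa-stained, ≥200 cells counted for % infected. IC50 by non-linear regression, mean of three independent experiments.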

| SMILES | CC50 at 72 h [1] | Ratio CC50/IC50 [2] | IC50 (Leishmania donovani [3]) | CC50 at 72 h [4] | Ratio CC50/IC50 [5] | IC50 (Leishmania infantum) | IC50 (Plasmodium falciparum) | IC50 (Leishmania donovani [6]) |
| --- | --- | --- | --- | --- | --- | --- | --- | --- |
| O=S(=O)(Cc1cn2cc(Br)ccc2n1)c1ccccc1 | 6.4 µM | <0.1 | > 50 µM | 7.3 µM | 0.15 |  |  |  |
| COc1cc(-c2ccc3nc(CS(=O)(=O)c4ccccc4)c([N+](=O)[O-])n3c2)cc(OC)c1OC | 5 µM | <0.1 | > 50 µM | 34.7 µM | <0.7 |  |  |  |
| O=[N+]([O-])c1c(CS(=O)(=O)c2ccccc2)nc2ccc(Cl)cn12 | > 100 µM | >5.5 | 18.2 µM | > 100 µM | >5.5 |  |  |  |
| CS(=O)(=O)Cc1nc2ccc(Br)cn2c1[N+](=O)[O-] | > 100 µM |  | > 50 µM | > 100 µM |  |  |  |  |
| ClCc1cn2cc(Br)ccc2n1 | 68.4 µM | <1.4 | > 50 µM | > 100 µM |  |  |  |  |
| O=[N+]([O-])c1c(CS(=O)(=O)c2ccc(F)cc2)nc2ccc(Br)cn12 | > 92.8 µM |  | > 50 µM | > 100 µM |  |  |  |  |
| O=[N+]([O-])c1c(CS(=O)(=O)c2ccc(Br)cc2)nc2ccc(Br)cn12 | 28.2 µM | 1.1 | 24.3 µM | 39 µM | 1.6 |  |  |  |
| O=[N+]([O-])c1c(CS(=O)(=O)c2ccc(I)cc2)nc2ccc(Br)cn12 | 16.2 µM | <0.3 | > 50 µM | 20.3 µM | <0.4 |  |  |  |
| O=[N+]([O-])c1c(CS(=O)(=O)c2ccc(-c3ccccc3)cc2)nc2ccc(Br)cn12 | 54.4 µM | <1.1 | > 50 µM | > 100 µM |  |  |  |  |
| O=[N+]([O-])c1c(CS(=O)(=O)c2ccccc2)nc2ccc(I)cn12 | 27 µM | 2.1 | 12.6 µM | > 100 µM | >7.9 |  |  |  |
| Cc1ccc(S(=O)(=O)Cc2nc3ccc(I)cn3c2[N+](=O)[O-])cc1 | 34.8 µM | 0.9 | 39.2 µM | > 50 µM | >1.3 |  |  |  |
| O=[N+]([O-])c1c(CS(=O)(=O)c2ccccc2)nc2ccc(Br)cn12 | 34.3 µM | 2.5 | 14 µM | > 100 µM | >7.1 | > 25 µM | 41.2 µM | > 25 µM |
| c1ccn2ccnc2c1 | > 100 µM |  | > 50 µM | > 100 µM |  |  |  |  |
| O=[N+]([O-])c1cnc2ccccn12 | > 100 µM |  | > 50 µM | > 100 µM |  |  |  |  |
| ClCc1cn2ccccc2n1 | > 100 µM |  | > 50 µM | > 100 µM |  |  |  |  |
| Cc1ccc(S(=O)(=O)Cc2cn3cc(Br)ccc3n2)cc1 | 20.9 µM | <0.4 | > 50 µM | 28.9 µM | <0.6 |  |  |  |
| O=[N+]([O-])c1c(CS(=O)(=O)c2ccc(Cl)cc2)nc2ccc(Cl)cn12 | 42.4 µM | 1.8 | 23 µM | > 25 µM | 1.1 |  |  |  |
| Cc1ccc(S(=O)(=O)Cc2nc3ccc(Br)cn3c2[N+](=O)[O-])cc1 | 44.3 µM | 1 | 44.1 µM | 5.9 µM | 0.13 |  |  |  |
| O=[N+]([O-])c1c(CSc2ccccc2)nc2ccc(Br)cn12 | > 6 µM |  | > 10 µM | 0.53 µM | <0.05 |  |  |  |
| C[C@@H]1[C@H](O)[C@@H](C)/C=C/C=C/C=C/C=C/C=C/C=C/C=C/[C@H](O[C@@H]2O[C@H](C)[C@@H](O)[C@H](N)[C@@H]2O)C[C@@H]2O[C@](O)(C[C@@H](O)C[C@@H](O)[C@H](O)CC[C@@H](O)C[C@@H](O)CC(=O)O[C@H]1C)C[C@H](O)[C@H]2C(=O)O [AMPHOTERICIN B] | 3.1 µM |  |  |  |  | 0.04 µM |  | 0.07 µM |
| O=S(=O)(Cc1cn2cc(I)ccc2n1)c1ccc(Cl)cc1 | 44.2 µM | <0.8 | > 50 µM | 39.1 µM | <0.8 |  |  |  |
| Cc1ccccc1-c1ccc2nc(CS(=O)(=O)c3ccccc3)c([N+](=O)[O-])n2c1 | 5 µM | <0.5 | > 10 µM | > 9.4 µM |  |  |  |  |
